# Laboratory results from publication PMC8799559 (Advances in Therapy, 2021).
# Columns and labels:
# [1] = Population pharmacokinetics; type: in vivo, human
# Summary of the method: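 Plasma drug measured by validated LC-MS/MS; LLOQ 2.08 or 2.18 ng/mL. Intensive sampling on cycle 1 day 4 and cycle 2 day 1, pre-dose to 8 h post-dose, plus pre-dose samples on cycle 1 day 8 and cycle 2 day 10. Prior model built on 505 subjects from eight studies applied by nonlinear mixed-effects (FOCEI). Checked by diagnostic plots, VPCs and NPDE.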
# [2] = system: 1L DLBCL; type: in vivo, human; settings: all-comers and BCL-2-IHC-positive subpopulations, logistic regression
# Summary of the method: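 Phase 2 1L DLBCL patients (n = 199) given 800 mg test compound on a 10/21-day schedule with R-CHOP. PET-CT complete response assessed at the end-of-treatment visit, 6–8 weeks from day 1 of the last cycle. Logistic regression (logit link) on nominal AUCss; α = 0.05 for the exposure coefficient. Covariates added by forward stepwise selection at α = 0.01.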
# [3] = fixed at legacy model estimate ref 13, cited from earlier work
# [4] = legacy model, 50 subjects receiving venetoclax + R ref 13; cited from earlier work
# [5] = phase 3 MURANO study, R/R CLL ref 19; cited from earlier work
# [6] = system: circulating lymphocyte counts; settings: cited from earlier work
# [7] = system: tumor size; settings: cited from earlier work
# [8] = food effect on relative bioavailability
compound,measurement,setting,value
CC1(C)CCC(CN2CCN(c3ccc(C(=O)NS(=O)(=O)c4ccc(NCC5CCOCC5)c([N+](=O)[O-])c4)c(Oc4cnc5[nH]ccc5c4)c3)CC2)=C(c2ccc(Cl)cc2)C1 [venetoclax],half-life,"[1]; human, plasma, oral",25.2 h
same,"θV2/F,GO27878 (study effect on V2/F)",[1]; multiplicative CAVALLI study effect relative to legacy model,2.33
same,Association between venetoclax AUCss nominal and PET-CR rates,[2],No clear association
same,"θCL/F, moderate CYP3A inhibitor",[3]; covariate effect on CL/F,0.84
same,"θCL/F, strong CYP3A inhibitor",[3]; covariate effect on CL/F,0.18
same,"θCL/F,OATP1B3 inhibitor",[3]; covariate effect on CL/F,0.85
same,"θV2/F, CLL/SLL/NHL",[3]; covariate effect on V2/F,1.71
same,"θV2/F,SEX=female",[3]; covariate effect on V2/F,0.68
same,CL/F,[3]; final PopPK model,447 L/day
same,Q/F,[3]; final PopPK model,97.2 L/day
same,V2/F,[3]; final PopPK model,118 L
same,V3/F,[3]; final PopPK model,119 L
same,ka,[3]; first-order absorption rate constant,3.72 day⁻¹
same,"θF1,FOOD=fasting",[3]; [8],0.34
same,"θF1,FOOD=fed",[3]; [8],1.23
same,"θF1,FOOD=high fat",[3]; [8],1.43
same,"θF1,FOOD=moderate fat",[3]; [8],1.31
same,Variability (CV) of CL/F,[3]; inter-individual variability,CV = 39.1%
same,Variability (CV) of F1,[3]; inter-individual variability,CV = 31.2%
same,Variability (CV) of V2/F,[3]; inter-individual variability,CV = 45.3%
same,ω^2CL/F,[3]; inter-individual variance,0.15
same,ω^2F1,[3]; inter-individual variance,0.10
same,ω^2V2/F,[3]; inter-individual variance,0.21
same,σ^2add,"[3]; residual variance, additive",3.07 × 10^–7
same,σ^2prop,"[3]; residual variance, proportional",0.22
same,Increase of venetoclax CL/F by concomitant R administration,[4],1.21 fold
same,Increase in CL/F for venetoclax when co-administered with R,[5],7%
same,EC50 for circulating lymphocyte counts,[6],0.00863 µg/mL
same,EC50 for tumor size,[7],0.146 µg/mL
